# Active and inactive are the calls of the source.
# How the values were obtained:
# [1] = biological target: 5-hydroxytryptamine receptor 2A (Rattus norvegicus, UniProt P14842); test: Displacement of [3H]ketanserin from 5HT2A receptor in rat cortex
# [2] = biological target: Muscarinic acetylcholine receptor; test: Displacement of [3H]QNB from muscarinic receptor in rat cortex
# [3] = biological target: T1, Adrenergic receptor alpha-1 (Rattus norvegicus, UniProt P15823+P23944+P43140); test: Displacement of [3H]prazosin from adrenergic alpha1 receptor in rat cortex
# T1 sequence (P15823 whole entry): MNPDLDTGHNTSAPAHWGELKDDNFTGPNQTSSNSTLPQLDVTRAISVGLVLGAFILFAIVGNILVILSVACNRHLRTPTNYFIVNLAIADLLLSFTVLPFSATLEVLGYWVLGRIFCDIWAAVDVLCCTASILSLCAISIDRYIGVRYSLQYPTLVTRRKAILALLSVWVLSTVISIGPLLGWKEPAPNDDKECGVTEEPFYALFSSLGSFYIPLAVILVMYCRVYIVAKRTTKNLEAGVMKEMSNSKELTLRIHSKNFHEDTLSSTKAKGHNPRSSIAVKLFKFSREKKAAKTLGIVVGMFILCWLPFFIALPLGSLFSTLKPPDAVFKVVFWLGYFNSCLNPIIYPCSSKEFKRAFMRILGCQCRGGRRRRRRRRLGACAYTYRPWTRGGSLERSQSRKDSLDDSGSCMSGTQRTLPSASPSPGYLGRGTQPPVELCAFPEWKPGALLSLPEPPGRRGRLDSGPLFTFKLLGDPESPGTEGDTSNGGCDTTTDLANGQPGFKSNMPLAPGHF
# T1 sequence (P23944 whole entry): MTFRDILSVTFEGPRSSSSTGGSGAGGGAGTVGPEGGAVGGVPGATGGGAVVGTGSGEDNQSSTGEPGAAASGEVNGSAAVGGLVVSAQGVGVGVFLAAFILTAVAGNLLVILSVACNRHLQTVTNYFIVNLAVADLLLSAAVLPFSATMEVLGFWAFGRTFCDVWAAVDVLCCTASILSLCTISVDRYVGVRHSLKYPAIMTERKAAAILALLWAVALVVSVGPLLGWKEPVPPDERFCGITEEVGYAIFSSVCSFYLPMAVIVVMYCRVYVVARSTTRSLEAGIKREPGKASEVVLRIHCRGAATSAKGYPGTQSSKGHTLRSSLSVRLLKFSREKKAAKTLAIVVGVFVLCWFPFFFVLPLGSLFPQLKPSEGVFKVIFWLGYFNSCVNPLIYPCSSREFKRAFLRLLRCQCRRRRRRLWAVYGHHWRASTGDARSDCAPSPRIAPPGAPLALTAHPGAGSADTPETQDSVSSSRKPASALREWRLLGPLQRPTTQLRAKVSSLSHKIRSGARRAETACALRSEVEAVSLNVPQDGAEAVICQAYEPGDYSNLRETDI
# T1 sequence (P43140 whole entry): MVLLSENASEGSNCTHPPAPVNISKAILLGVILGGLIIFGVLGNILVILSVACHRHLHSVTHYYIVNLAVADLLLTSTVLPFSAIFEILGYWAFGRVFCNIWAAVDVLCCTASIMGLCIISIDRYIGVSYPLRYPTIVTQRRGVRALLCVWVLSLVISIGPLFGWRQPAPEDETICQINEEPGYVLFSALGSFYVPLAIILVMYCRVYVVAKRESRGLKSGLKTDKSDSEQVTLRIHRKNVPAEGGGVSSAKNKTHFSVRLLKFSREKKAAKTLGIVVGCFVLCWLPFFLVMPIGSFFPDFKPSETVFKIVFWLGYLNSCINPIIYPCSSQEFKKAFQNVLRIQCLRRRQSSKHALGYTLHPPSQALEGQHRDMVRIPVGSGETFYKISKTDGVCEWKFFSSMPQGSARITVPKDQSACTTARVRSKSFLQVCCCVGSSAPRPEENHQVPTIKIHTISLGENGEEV
# [4] = biological target: T2, Alpha-2A adrenergic receptor (Rattus norvegicus, UniProt P22909); test: Displacement of [3H]RX821002 from adrenergic alpha2 receptor in rat cortex
# T2 sequence (P22909 whole entry): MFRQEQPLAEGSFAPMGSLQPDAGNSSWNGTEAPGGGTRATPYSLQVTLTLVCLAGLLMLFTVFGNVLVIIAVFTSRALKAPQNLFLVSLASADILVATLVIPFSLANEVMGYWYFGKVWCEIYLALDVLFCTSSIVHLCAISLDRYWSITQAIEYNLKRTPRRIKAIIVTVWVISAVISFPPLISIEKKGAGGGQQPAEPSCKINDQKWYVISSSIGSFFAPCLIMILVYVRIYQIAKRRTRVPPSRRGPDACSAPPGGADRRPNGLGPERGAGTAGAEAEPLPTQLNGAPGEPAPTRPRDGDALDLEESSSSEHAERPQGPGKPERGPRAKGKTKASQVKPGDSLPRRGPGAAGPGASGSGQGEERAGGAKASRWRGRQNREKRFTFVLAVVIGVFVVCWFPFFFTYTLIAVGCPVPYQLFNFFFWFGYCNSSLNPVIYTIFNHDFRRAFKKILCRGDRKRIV
# [5] = biological target: 5-hydroxytryptamine receptor 4 (Cavia porcellus, UniProt O70528); test: Displacement of [3H]GR-113808 from 5HT4 receptor in guinea pig striatum
# D(2) dopamine receptor = D(2) dopamine receptor (Rattus norvegicus, UniProt P61169); test: Displacement of [3H]spiperone from dopamine D2 receptor in rat striatum
# D(1A) dopamine receptor = D(1A) dopamine receptor (Rattus norvegicus, UniProt P18901); test: Displacement of [3H]SCH-23390 from dopamine D1 receptor in rat striatum
# [6] = biological target: T3, 5-hydroxytryptamine receptor 3A (Rattus norvegicus, UniProt P35563); test: Displacement of [3H]LY278584 from 5HT3 receptor in rat cortical homogenate
# T3 sequence (P35563 whole entry): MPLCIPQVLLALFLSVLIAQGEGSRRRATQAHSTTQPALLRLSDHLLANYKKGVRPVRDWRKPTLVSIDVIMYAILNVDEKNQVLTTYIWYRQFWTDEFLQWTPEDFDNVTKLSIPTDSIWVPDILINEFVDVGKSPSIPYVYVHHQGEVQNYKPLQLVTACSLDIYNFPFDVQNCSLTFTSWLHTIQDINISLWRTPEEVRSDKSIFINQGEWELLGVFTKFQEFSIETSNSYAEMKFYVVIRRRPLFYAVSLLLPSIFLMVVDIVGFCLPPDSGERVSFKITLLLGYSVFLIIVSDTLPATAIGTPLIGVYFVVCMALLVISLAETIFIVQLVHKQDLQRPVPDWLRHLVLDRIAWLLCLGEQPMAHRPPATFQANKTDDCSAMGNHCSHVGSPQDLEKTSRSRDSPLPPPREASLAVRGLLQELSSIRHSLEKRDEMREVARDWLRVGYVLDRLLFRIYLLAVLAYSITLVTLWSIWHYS
# [7] = biological target: T4, 5-hydroxytryptamine receptor 1A (Rattus norvegicus, UniProt P19327); test: Displacement of [3H]8-OHDPAT from 5HT1A receptor in rat hippocampus; assay type: tissue-based
# T4 sequence (P19327 whole entry): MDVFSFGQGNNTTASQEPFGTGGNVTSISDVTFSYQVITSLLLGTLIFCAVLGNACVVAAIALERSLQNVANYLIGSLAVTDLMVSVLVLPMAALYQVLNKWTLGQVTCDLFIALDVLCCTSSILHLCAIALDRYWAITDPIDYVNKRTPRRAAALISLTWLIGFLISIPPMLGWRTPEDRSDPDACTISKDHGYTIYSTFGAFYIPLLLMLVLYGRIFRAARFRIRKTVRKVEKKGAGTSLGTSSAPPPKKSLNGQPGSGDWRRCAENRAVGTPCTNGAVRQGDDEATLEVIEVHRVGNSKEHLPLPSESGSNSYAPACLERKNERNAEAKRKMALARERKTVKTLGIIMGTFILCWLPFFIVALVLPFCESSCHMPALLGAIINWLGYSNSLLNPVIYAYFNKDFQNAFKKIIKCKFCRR
# [8] = biological target: T5, 5-hydroxytryptamine receptor 3A (Cavia porcellus) (UniProt O70212); test: Agonist activity at 5HT3 receptor in spontaneously beating guinea pig right atrium assessed as positive chronotropic potency at 100 uM; assay type: functional, tissue-based; conditions: Cardiac atrium
# T5 sequence (whole entry): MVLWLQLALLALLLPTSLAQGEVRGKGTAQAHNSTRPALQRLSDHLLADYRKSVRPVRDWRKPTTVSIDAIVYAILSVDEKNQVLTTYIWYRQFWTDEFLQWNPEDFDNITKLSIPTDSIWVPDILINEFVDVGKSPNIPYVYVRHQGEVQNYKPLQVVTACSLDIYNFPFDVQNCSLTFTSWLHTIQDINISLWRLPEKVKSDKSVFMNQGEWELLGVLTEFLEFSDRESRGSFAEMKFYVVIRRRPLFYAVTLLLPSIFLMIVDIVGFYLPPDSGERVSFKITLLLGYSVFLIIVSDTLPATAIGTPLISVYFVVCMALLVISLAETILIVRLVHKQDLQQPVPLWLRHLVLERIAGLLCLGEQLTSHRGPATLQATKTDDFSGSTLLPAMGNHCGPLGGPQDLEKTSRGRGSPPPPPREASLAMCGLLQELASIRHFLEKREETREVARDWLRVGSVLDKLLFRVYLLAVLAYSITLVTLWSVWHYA
# Outline: (§1)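 Guinea pig left and right atria were hung in a 15 mL bath of PSS (pH 7.4, 95% O2-5% CO2, 35 °C) with ketanserin 1 µM. The right atrium beat spontaneously; the left was paced at 1 Hz. Cumulative doses (0.1-100 µM; DMSO ≤0.3%) were added after 45-60 min stabilization. Rate or isometric force was recorded. EC50 came from Probit analysis, n≥4. Intrinsic activity was taken relative to 5-HT.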
# [9] = biological target: T5, 5-hydroxytryptamine receptor 3A (Cavia porcellus); test: Agonist activity at 5HT3 receptor in voltage-stimulated guinea pig left atrium assessed as positive inotropic potency at 100 uM; assay type: functional, tissue-based; conditions: Cardiac atrium; outline: as §1
# [10] = biological target: T5, 5-hydroxytryptamine receptor 3A (Cavia porcellus); test: Agonist activity at 5HT3 receptor in guinea pig thoracic aorta assessed as positive contractility potency at 100 uM; assay type: functional, tissue-based
# Outline: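 Guinea pig aortic helicoidal strips in PSS at 35 °C, aerated, under 1 g resting force, washed every 20 min for 1 h. Compounds added cumulatively 0.1-100 µM (DMSO vehicle); isometric contraction recorded.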
# [11] = biological target: T6, 5-hydroxytryptamine receptor 3A (Cavia porcellus, UniProt O70212); test: Antagonist activity at 5HT3 receptor in spontaneously beating guinea pig right atrium assessed as inhibition of serotonin-induced maximum response by competitive binding assay; design: species or system Cardiac atrium; conditions: read-out: pA2 (converted)
# T6 sequence (O70212 whole entry): T5 sequence (whole entry)
# Rattus norvegicus [12] = test: Agonist activity at 5HT3 receptor in iv dosed urethane-anesthetized Sprague-Dawley rat assessed as induction of bradycardia measured after 5 to 30 mins post-treatment by von Bezold-Jarisch reflex test; assay type: functional
# Rattus norvegicus [13] = test: Antagonist activity at 5HT3 receptor in urethane-anesthetized Sprague-Dawley rat assessed as effect on 1-phenylbiguanide-induced bradycardia at 36 ug/kg, iv administered 5 mins before 1-phenylbiguanide challenge measured after 5 to 30 mins post-treatment by von Bezold-Jarisch reflex test; assay type: functional, organism-based
# [14] = biological target: T6, 5-hydroxytryptamine receptor 3A; test: Antagonist activity at 5HT3 receptor in spontaneously beating guinea pig right atrium assessed as inhibition of serotonin-induced maximum response by noncompetitive binding assay; assay type: tissue-based, Cardiac atrium
# Outline: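 Spontaneously beating guinea pig right atrium; 5-HT concentration-response curves (0.001-1.0 µM) before and after 30 min antagonist exposure at three concentrations. IC50 is inhibition of 50% of maximal 5-HT response, Probit analysis, n = 4-6.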
# [15] = biological target: T5, 5-hydroxytryptamine receptor 3A (Cavia porcellus); test: Agonist activity at 5HT3 receptor in voltage-stimulated guinea pig left atrium assessed as positive inotropic potency; assay type: functional, tissue-based; conditions: Cardiac atrium
# Outline: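 Isolated guinea pig atria in PSS (Tyrode) with ketanserin 1 µM, 95% O2-5% CO2, pH 7.4, 35 °C. Right atrium beating spontaneously (rate); left atrium paced 1 Hz, 0.6-0.8 ms pulses near 50% threshold (force). Isometric recording after 45-60 min stabilization.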
# Rattus norvegicus [16] = test: Agonist activity at 5HT3 receptor in urethane-anesthetized Sprague-Dawley rat assessed as decrease in heart rate at 40 ug/kg, iv up to 30 seconds post-treatment by von Bezold-Jarisch reflex test; assay type: functional; design: scale not given: the % may be the effect or the level left
# [17] = biological target: T5, 5-hydroxytryptamine receptor 3A (Cavia porcellus); test: Intrinsic activity at 5HT3 receptor in voltage-stimulated guinea pig left atrium assessed as positive inotropic potency relative to serotonin; assay type: tissue-based; conditions: Cardiac atrium
# Outline: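 Electrically paced guinea pig left atrium (1 Hz) in PSS containing ketanserin 1 µM, pH 7.4, 35 °C. Contractile force recorded isometrically while cumulative concentrations of 0.1-100 µM were added (DMSO ≤0.3%). Intrinsic activity is expressed as the maximal response relative to that of 5-HT.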
# 5-hydroxytryptamine receptor 2A, sequence (P14842 whole entry): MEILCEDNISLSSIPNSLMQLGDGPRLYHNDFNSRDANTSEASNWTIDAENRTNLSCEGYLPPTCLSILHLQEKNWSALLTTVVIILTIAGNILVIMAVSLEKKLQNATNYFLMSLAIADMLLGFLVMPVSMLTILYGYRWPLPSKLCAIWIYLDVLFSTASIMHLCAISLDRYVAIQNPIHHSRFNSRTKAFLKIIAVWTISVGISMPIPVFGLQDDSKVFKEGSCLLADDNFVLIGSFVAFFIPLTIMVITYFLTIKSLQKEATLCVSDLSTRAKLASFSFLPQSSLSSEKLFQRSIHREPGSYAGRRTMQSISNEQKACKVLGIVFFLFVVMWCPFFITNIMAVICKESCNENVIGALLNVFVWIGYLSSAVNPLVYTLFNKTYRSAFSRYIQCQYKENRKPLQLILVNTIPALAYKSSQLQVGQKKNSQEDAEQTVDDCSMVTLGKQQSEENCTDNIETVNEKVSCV
# D(2) dopamine receptor, sequence (P61169 whole entry): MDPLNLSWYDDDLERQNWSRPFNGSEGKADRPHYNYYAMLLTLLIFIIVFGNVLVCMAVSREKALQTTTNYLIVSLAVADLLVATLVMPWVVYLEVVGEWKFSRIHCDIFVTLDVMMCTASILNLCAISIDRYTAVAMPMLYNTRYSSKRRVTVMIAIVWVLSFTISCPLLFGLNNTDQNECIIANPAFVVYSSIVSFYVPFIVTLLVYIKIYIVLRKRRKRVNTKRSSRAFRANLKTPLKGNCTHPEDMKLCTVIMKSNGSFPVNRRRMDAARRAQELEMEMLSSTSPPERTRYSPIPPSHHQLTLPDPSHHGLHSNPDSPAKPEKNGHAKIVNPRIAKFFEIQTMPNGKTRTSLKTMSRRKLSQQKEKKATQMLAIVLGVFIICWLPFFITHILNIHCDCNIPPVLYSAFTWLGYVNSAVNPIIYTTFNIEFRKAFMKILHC
# 5-hydroxytryptamine receptor 4, sequence (O70528 whole entry): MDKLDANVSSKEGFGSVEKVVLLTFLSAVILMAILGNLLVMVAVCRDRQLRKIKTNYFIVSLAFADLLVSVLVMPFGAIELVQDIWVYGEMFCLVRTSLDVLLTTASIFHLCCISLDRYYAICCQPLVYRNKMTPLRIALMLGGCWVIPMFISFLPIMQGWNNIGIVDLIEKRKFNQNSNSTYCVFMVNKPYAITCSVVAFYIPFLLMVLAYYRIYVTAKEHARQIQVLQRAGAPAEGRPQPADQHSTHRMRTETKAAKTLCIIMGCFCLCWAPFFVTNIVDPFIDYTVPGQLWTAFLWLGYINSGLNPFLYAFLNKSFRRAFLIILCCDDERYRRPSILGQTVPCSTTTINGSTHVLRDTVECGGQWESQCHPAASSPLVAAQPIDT
# D(1A) dopamine receptor, sequence (P18901 whole entry): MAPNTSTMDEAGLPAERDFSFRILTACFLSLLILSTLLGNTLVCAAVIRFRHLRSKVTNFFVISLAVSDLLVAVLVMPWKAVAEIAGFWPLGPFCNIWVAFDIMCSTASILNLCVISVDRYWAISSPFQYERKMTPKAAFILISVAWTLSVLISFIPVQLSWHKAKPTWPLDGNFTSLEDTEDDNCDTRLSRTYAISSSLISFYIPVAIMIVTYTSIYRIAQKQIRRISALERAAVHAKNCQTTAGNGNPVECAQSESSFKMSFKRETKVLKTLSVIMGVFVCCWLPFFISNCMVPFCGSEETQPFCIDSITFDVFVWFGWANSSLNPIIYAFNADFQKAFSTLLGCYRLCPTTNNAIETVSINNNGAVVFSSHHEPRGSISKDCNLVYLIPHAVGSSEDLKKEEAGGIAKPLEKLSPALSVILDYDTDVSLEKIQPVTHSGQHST
smiles,measurement,setting,value
N[C@H](CN1CCN(c2nc3cc(F)ccc3n3cccc23)CC1)C(=O)O,Ki,[1],> 10000 nM
same,Ki,[2],> 10000 nM
same,Ki,[3],> 10000 nM
same,Ki,[4],> 10000 nM
same,Ki,[5],> 10000 nM
same,Ki,D(2) dopamine receptor,> 10000 nM
same,Ki,D(1A) dopamine receptor,> 10000 nM
same,Ki,[6],1.2 nM
same,Ki,[7],480 nM
CN1[C@@H]2CC[C@H]1C[C@@H](OC(=O)c1c[nH]c3ccccc13)C2 [TROPISETRON],pD2,[8],inactive
same,pD2,[9],inactive
same,pD2,[10],inactive
same,Kb,[11],30.2 nM
O=C(O)CN1CCN(c2nc3cc(F)ccc3n3cccc23)CC1,pD2,[8],inactive
same,pD2,[9],inactive
same,ED50,Rattus norvegicus [12],0.036 mg/kg
same,Activity,Rattus norvegicus [13],inactive
same,pD2,[10],inactive
same,IC50,[14],1910 nM
same,Ki,[6],11.7 nM
N=C(N)NC(=N)Nc1ccccc1 [PHENYL BIGUANIDE],pD2,[15],4.31
same,Activity,Rattus norvegicus [16],64%
same,Intrinsic activity,[17],1

# Source: ChEMBL document CHEMBL1136924 (J Med Chem, 2009)
